Assay results pooled from the literature.
Each line is one published result; the experiments were not run side by side.
Target: Platelet-derived growth factor receptor beta (PDGFRB, Homo sapiens, UniProt P09619)

SMILES	assay	setting	remaining binding [%]
CCN(CC)CCCCNc1ncc2cc(-c3cc(OC)cc(OC)c3)c(NC(=O)NC(C)(C)C)nc2n1	cell-free assay, competition with immobilised ligand	1 µM	38
N#Cc1ccccc1CSc1nnc2c(n1)[nH]c1ccccc12	binding, competition with immobilised ligand	10 µM	91
COCCOc1nc(-c2ccc(Cl)nc2)nc2c1CN(C(=O)c1ncn3ccccc13)CC2	cell-free assay, competition with immobilised ligand	0.1 µM	100
CN(C)c1nccc(-c2cnn3ncccc23)n1	binding	1 µM	100
Nc1ncc2c(n1)-c1c([nH]c3ccc(C#CC4CC4)cc13)CCCC2	binding, competition with immobilised ligand	1 µM	100
O=C(Nc1cnc(Oc2ccc(F)cc2)nc1)N1CCc2ncccc2[C@@H]1c1ccc(F)cc1	cell-free assay, competition with immobilised ligand	1 µM	100
C[C@@H]1CCN(c2nccc(-c3cnn4ncccc34)n2)C1	binding	1 µM	100
O=C(c1ccc(Nc2ncc(Cl)c(-c3cc4ccccc4s3)n2)cc1)N1CCC(N2CCCC2)CC1	binding, competition with immobilised ligand	1 µM	1.9
C[C@@H]1CN(c2ccc3ncc(-c4ccc5[nH]nc(C6CC6)c5c4)n3n2)C[C@H](C)O1	binding, competition with immobilised ligand	50 nM	87
Cc1cc(-n2nc(Cc3cc(F)cc(C(F)(F)F)c3)nc2C)ccc1C(N)=O	cell-free assay, competition with immobilised ligand	1 µM	98
N[C@@H]1CCN(c2nccc(-c3cnn4ncccc34)n2)C1	binding	1 µM	100
N#CC1(c2ccccn2)CCN(Cc2cc(C(=O)N3CCCC3)c(=O)n3ccccc23)CC1	cell-free assay, competition with immobilised ligand	1 µM	86
CN(C)c1ncc(F)c(-c2cnn3ncccc23)n1	binding	1 µM	100
CC(=O)N1CCC(c2ccc(C(=O)NC(=N)N)cc2C(F)(F)F)CC1	cell-free assay, competition with immobilised ligand	1 µM	100
CN(CCCC(F)(F)F)c1nccc(-c2cnn3ncccc23)n1	binding	1 µM	95
O=C(c1ccc(Nc2ncc(Cl)c(-c3ccc(Cl)s3)n2)cc1)N1CCC(N2CCCC2)CC1	binding, competition with immobilised ligand	1 µM	0
Cc1nccc(COC(=O)N2C[C@@H]3[C@@H](CNC(=O)c4ccc5[nH]nnc5c4)[C@@H]3C2)n1	cell-free assay, competition with immobilised ligand	1 µM	84
COc1cnc(Nc2cccc(S(N)(=O)=O)c2)nc1N1CCN(c2ccccc2)CC1	binding, competition with immobilised ligand	1 µM	87
O=C(Nc1c[nH]nc1C(=O)NC1CCNCC1)c1cc(F)cc(F)c1	binding, competition with immobilised ligand	1 µM	100
CC(=O)C1=C(C)N(c2cccc(C(F)(F)F)c2)C(=O)N[C@@H]1c1ccc(C#N)nc1	cell-free assay, competition with immobilised ligand	1 µM	94
COc1ncc2cc3ccccc3nc2c1C#N	cell-free assay, competition with immobilised ligand	5 µM	97
C[C@@H]1CN(c2cc(-c3n[nH]c4ccc(OC5(C)CC5)cc34)ncn2)C[C@H](C)O1	cell-free assay, competition with immobilised ligand	0.1 µM	73
COc1ccnn2ncc(-c3ccnc(N(C)C)n3)c12	binding	1 µM	100
O=C(c1ccc(Nc2nccc(-c3cc4ccccc4s3)n2)cc1)N1CCC(N2CCCC2)CC1	binding, competition with immobilised ligand	1 µM	11
COc1cnc(Nc2cccc(S(N)(=O)=O)c2)nc1N1CCN(c2ccccc2)C(=O)C1	binding, competition with immobilised ligand	1 µM	94
